Reference: ChEMBL document CHEMBL3779792, “Anti-proliferative evaluation of monoterpene derivatives against leukemia” (Eur J Med Chem, 2016)
pEC50: −log10 of the molar value. The source made the active and inactive calls. The calls are words filed in the database; no cut-off is given here.

What was measured:
NALM-6 [1] = experiment: Induction of apoptosis in human NALM6 cells assessed as cleaved PARP level at 0.5 uM measured after 12 hrs by immunoblot analysis; type: functional, cell-based
SEM cells [2] = experiment: Induction of apoptosis in human SEM cells assessed as necrotic cells at 1 uM measured after 24 hrs by annexin V-propidium iodide staining based flow cytometric analysis (reference value: 0.0%); type: functional
SEM cells [3] = experiment: Effect on cell cycle in human SEM cells assessed as accumulation at G0/G1 phase at 1 uM after 24 hrs by propidium iodide staining based flow cytometry analysis (reference value: 45.75%); type: functional
SEM cells [4] = experiment: Induction of apoptosis in human SEM cells assessed as viable cells at 1 uM measured after 24 hrs by annexin V-propidium iodide staining based flow cytometric analysis (reference value: 1.5%); type: functional; conditions: read-out: Activity
SEM cells [5] = experiment: Induction of apoptosis in human SEM cells assessed as early apoptotic cells at 1 uM measured after 24 hrs by annexin V-propidium iodide staining based flow cytometric analysis (reference value: 85.3%); type: functional
NALM-6 [6] = experiment: Induction of apoptosis in human NALM6 cells assessed as activated caspase3 level at 0.5 uM after 3 hrs by immunoblot analysis; type: functional, cell-based
SEM cells [7] = experiment: Induction of apoptosis in human SEM cells assessed as late apoptotic cells at 1 uM measured after 24 hrs by annexin V-propidium iodide staining based flow cytometric analysis (reference value: 7.2%); type: functional
SEM cells [8] = experiment: Induction of apoptosis in human SEM cells assessed as activated caspase3 levels at 0.5 uM after 6 hrs by immunoblot analysis; type: functional, cell-based
NALM-6 [9] = experiment: Induction of apoptosis in human NALM6 cells assessed as early apoptotic cells at 0.5 uM measured after 24 hrs by annexin V-propidium iodide staining based flow cytometric analysis (reference value: 91.5%); type: functional
[10] = Cytotoxicity in human SEM cells assessed as cell death at 1 uM after 24 hrs; type: cell-based
NALM-6 [11] = experiment: Induction of apoptosis in human NALM6 cells assessed as late apoptotic cells at 0.5 uM measured after 24 hrs by annexin V-propidium iodide staining based flow cytometric analysis (reference value: 4.3%); type: functional
NALM-6 [12] = experiment: Induction of apoptosis in human NALM6 cells assessed as cleaved PARP level at 0.5 uM measured after 3 and 6 hrs by immunoblot analysis; type: functional, cell-based
NALM-6 [13] = experiment: Induction of apoptosis in human NALM6 cells assessed as necrotic cells at 0.5 uM measured after 24 hrs by annexin V-propidium iodide staining based flow cytometric analysis (reference value: 0.0%); type: functional
SEM cells [14] = experiment: Induction of apoptosis in human SEM cells assessed as early apoptotic cells at 8 uM measured after 24 hrs by annexin V-propidium iodide staining based flow cytometric analysis (reference value: 85.3%); type: functional
Procedure, shortened: (§1)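 SEM and Nalm06 cells were treated for 24 hr, then stained with fluorochrome-labeled Annexin V and propidium iodide for flow cytometry. Quadrants were scored as viable, early apoptotic, late apoptotic (Q2) and necrotic. DMSO was the negative control and 1 µM staurosporine the positive control. Representative of 3 independent experiments.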

SEM cells [15] = experiment: Effect on cell cycle in human SEM cells assessed as accumulation at G0/G1 phase at 8.5 uM after 24 hrs by propidium iodide staining based flow cytometry analysis (reference value: 45.75%); type: functional
NALM-6 [16] = experiment: Induction of apoptosis in human NALM6 cells assessed as late apoptotic cells at 8.5 uM measured after 24 hrs by annexin V-propidium iodide staining based flow cytometric analysis (reference value: 4.3%); type: functional; procedure, shortened: as §1
Jurkat = experiment: Cytotoxicity against human Jurkat cells after 72 hrs by Cell-Titer Glo assay; type: functional, cell-based
SEM cells [17] = experiment: Effect on cell cycle in human SEM cells assessed as accumulation at S phase at 8.5 uM after 24 hrs by propidium iodide staining based flow cytometry analysis (reference value: 46.62%); type: functional
SEM cells [18] = experiment: Induction of apoptosis in human SEM cells assessed as late apoptotic cells at 8 uM measured after 24 hrs by annexin V-propidium iodide staining based flow cytometric analysis (reference value: 7.2%); type: functional; procedure, shortened: as §1
SEM cells [19] = experiment: Induction of apoptosis in human SEM cells assessed as viable cells at 8 uM measured after 24 hrs by annexin V-propidium iodide staining based flow cytometric analysis (reference value: 1.5%); type: functional; conditions: read-out: Activity; procedure, shortened: as §1
[20] = Cytotoxicity against human SEM cells after 72 hrs by Cell-Titer Glo assay; type: functional, cell-based
NALM-6 [21] = experiment: Induction of apoptosis in human NALM6 cells assessed as activated caspase3 level at 4.5 uM after 12 hrs by immunoblot analysis; type: functional, cell-based
Procedure, shortened: (§2)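 Immunoblots for activated caspase-3, activated caspase-7, and cleaved and uncleaved PARP. Cells were treated for 3, 6, 12 and 24 hr at 8.0 µM (SEM) or 4.5 µM (Nalm06). Negative controls were DMSO vehicle and an analog at 20 µM.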

SEM cells [22] = experiment: Induction of apoptosis in human SEM cells assessed as activated caspase3 levels at 8 uM after 6 hrs by immunoblot analysis; type: functional, cell-based; procedure, shortened: as §2
HEK293 = experiment: Cytotoxicity against HEK293 cells after 72 hrs by Cell-Titer Glo assay; type: cell-based; conditions: Homo sapiens, HEK293, 72 h
SEM cells [23] = experiment: Induction of apoptosis in human SEM cells assessed as activated caspase7 levels at 8 uM after 6 and 12 hrs by immunoblot analysis; type: functional, cell-based; procedure, shortened: as §2
SEM cells [24] = experiment: Induction of apoptosis in human SEM cells assessed as cleaved PARP levels at 8 uM after 3, 6 and 12 hrs by immunoblot analysis; type: functional, cell-based; procedure, shortened: as §2
NALM-6 [25] = experiment: Induction of apoptosis in human NALM6 cells assessed as cleaved PARP level at 4.5 uM measured after 12 hrs by immunoblot analysis; type: functional, cell-based; procedure, shortened: as §2
Raji = experiment: Cytotoxicity against human Raji cells after 72 hrs by Cell-Titer Glo assay; type: functional, cell-based
[26] = biological target: T1, c-Jun N-terminal kinase, JNK (Homo sapiens) (UniProt P45983+P53779+P45984); experiment: Induction of JNK phosphorylation in human SEM cells at 8 uM after 3 to 12 hrs by immunoblot analysis; type: cell-based
Procedure, shortened: (§3)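 Immunoblot of phospho-JNK and total JNK after 3, 6, 12 and 24 hr treatment at 8.0 µM (SEM) or 4.5 µM (Nalm06), with DMSO and an analog at 20 µM as negative controls. Quantified as the phospho/total JNK ratio normalized to DMSO (set to 1.0).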

NALM-6 [27] = experiment: Induction of apoptosis in human NALM6 cells assessed as activated caspase7 level at 4.5 uM after 6 and 12 hrs by immunoblot analysis; type: functional, cell-based; procedure, shortened: as §2
NALM-6 [28] = experiment: Induction of apoptosis in human NALM6 cells assessed as necrotic cells at 8.5 uM measured after 24 hrs by annexin V-propidium iodide staining based flow cytometric analysis (reference value: 0.0%); type: functional; procedure, shortened: as §1
SEM cells [29] = experiment: Effect on cell cycle arrest in human SEM cells assessed as accumulation at G2/M phase at 8.0 uM after 24 hrs by propidium iodide staining based flow cytometry analysis (reference value: 7.63%)
BJ = experiment: Cytotoxicity against human BJ cells after 72 hrs by Cell-Titer Glo assay; type: cell-based
[30] = biological target: T1, c-Jun N-terminal kinase, JNK (Homo sapiens); experiment: Induction of JNK phosphorylation in human NALM6 cells at 4.5 uM after 3 to 12 hrs by immunoblot analysis; type: cell-based; conditions: NALM-6; procedure, shortened: as §3
SEM cells [31] = experiment: Induction of apoptosis in human SEM cells assessed as uncleaved PARP levels at 8 uM after 3 to 12 hrs by immunoblot analysis; type: functional, cell-based; procedure, shortened: as §2
SEM cells [32] = experiment: Induction of apoptosis in human SEM cells assessed as activated caspase7 levels at 8.0 uM after 6 and 12 hrs by immunoblot analysis
NALM-6 [33] = experiment: Induction of apoptosis in human NALM6 cells assessed as early apoptotic cells at 8.5 uM measured after 24 hrs by annexin V-propidium iodide staining based flow cytometric analysis (reference value: 91.5%); type: functional; procedure, shortened: as §1
NALM-6 [34] = experiment: Induction of apoptosis in human NALM6 cells assessed as cleaved PARP level at 4.5 uM measured from 3 to 6 hrs by immunoblot analysis; type: functional, cell-based; procedure, shortened: as §2
HepG2 = experiment: Cytotoxicity against human HepG2 cells after 72 hrs by Cell-Titer Glo assay; type: functional, cell-based; conditions: HepG2, 72 h
SEM cells [35] = experiment: Induction of apoptosis in human SEM cells assessed as necrotic cells at 8 uM measured after 24 hrs by annexin V-propidium iodide staining based flow cytometric analysis (reference value: 0.0%); type: functional; procedure, shortened: as §1
[36] = Cytotoxicity against human NALM6 cells after 72 hrs by Cell-Titer Glo assay; type: functional, cell-based; conditions: NALM-6, 72 h

Compound: CN[C@@H]1C[C@H]2O[C@@](C)([C@@H]1OC)n1c3ccccc3c3c4c(c5c6ccccc6n2c5c31)C(=O)NC4 [STAUROSPORINE]
- Activity (NALM-6 [1]): Active
- Activity (SEM cells [2]): 0%
- Activity (SEM cells [3]): 100%
- viability at 1 µM (SEM cells [4]): 5.5%
- Activity (SEM cells [5]): 2.6%
- Activity (NALM-6 [6]): Active
- Activity (SEM cells [7]): 85.3%
- Activity (SEM cells [8]): Active
- Activity (NALM-6 [9]): 49%
- Activity [10]: Toxic
- Activity (NALM-6 [11]): 25%
- Activity (NALM-6 [12]): Active
- Activity (NALM-6 [13]): 0%

Compound: C=C[C@@](C)(/C=C/c1ccc(O)c(/C=C/C(=O)c2ccccc2)c1)CCC=C(C)C
- Activity (SEM cells [14]): 0.9%
- Activity (SEM cells [15]): 36.25%
- Activity (NALM-6 [16]): 81.2%
- pEC50 (Jurkat): < 4.31
- Activity (SEM cells [17]): 55.75%
- Activity (SEM cells [18]): 81.1%
- viability at 8 µM (SEM cells [19]): 6.9%
- pEC50 [20]: 5.10
- Activity (NALM-6 [21]): Active
- Activity (SEM cells [22]): Active
- pEC50 (HEK293): < 5.13
- Activity (SEM cells [23]): Active
- Activity (SEM cells [24]): Active
- Activity (NALM-6 [25]): Active
- pEC50 (Raji): < 4.58
- Activity [26]: Active
- Activity (NALM-6 [27]): Active
- Activity (NALM-6 [28]): 0.1%
- Activity (SEM cells [29]): 8%
- pEC50 (BJ): < 4.70
- Activity [30]: inactive
- Activity (SEM cells [31]): inactive
- Activity (SEM cells [32]): Active
- Activity (NALM-6 [33]): 2.5%
- Activity (NALM-6 [34]): inactive
- pEC50 (HepG2): < 4.28
- Activity (SEM cells [35]): 0%
- pEC50 [36]: 5.35

Compound: C=C[C@@](C)(/C=C/c1ccc(O)cc1)CC/C=C(\C)C=O
- pEC50 (Jurkat): < 4.31
- pEC50 [20]: < 4.44
- pEC50 (HEK293): < 4.44
- pEC50 (Raji): < 4.58
- pEC50 (BJ): < 4.44
- pEC50 (HepG2): < 4.28
- pEC50 [36]: 4.90

Compound: C=C[C@@](C)(/C=C/c1ccc(OS(=O)(=O)C(F)(F)F)cc1)CCC=C(C)C
- pEC50 (Jurkat): < 4.31
- pEC50 [20]: < 4.44
- pEC50 (HEK293): < 4.44
- pEC50 (Raji): < 4.58
- pEC50 (BJ): < 4.44
- pEC50 (HepG2): < 4.28
- pEC50 [36]: < 4.36

Compound: C=C[C@@](C)(/C=C/c1ccc(O)cc1)CC/C=C/C(=O)OCC
- pEC50 (Jurkat): < 4.31
- pEC50 [20]: < 4.44
- pEC50 (HEK293): < 4.44
- pEC50 (Raji): < 4.58
- pEC50 (BJ): < 4.44
- pEC50 (HepG2): < 4.28
- pEC50 [36]: < 4.36

Compound: C=C[C@@](C)(/C=C/c1ccc(OC)cc1)CCC=C(C)C
- pEC50 (Jurkat): < 4.31
- pEC50 [20]: < 4.44
- pEC50 (HEK293): < 4.44
- pEC50 (Raji): < 4.58
- pEC50 (BJ): < 4.44
- pEC50 (HepG2): < 4.28
- pEC50 [36]: < 4.36
